We go through eight molecules from ChEMBL document CHEMBL4184298, “Development of Potent Inhibitors of Receptor Tyrosine Kinases by Ligand-Based Drug Design and Target-Biased Phenotypic Screening” (J Med Chem, 2018).

For one assay, the species on record is Mus musculus. Kind of assay: Antiproliferative activity against mouse AXL-positive Breast cancer cells after 5 days by PrestoBlue assay. The format is functional. In a few lines:
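Cell proliferation: AXL+ cells were exposed to 8-point half-log dilutions (0.03–100 μM). Viability was read with PrestoBlue reagent on day 5.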

The target in assay [1] is Proto-oncogene tyrosine-protein kinase Src (Homo sapiens, UniProt P12931). Kind of assay: Inhibition of wild-type human partial length SRC (L240 to L536 residues) expressed in bacterial expression system using poly [Glu, Try] 4:1 as substrate in presence of [gamma-33P]ATP.
Chain of Proto-oncogene tyrosine-protein kinase Src (P12931 2-536 limits assumed): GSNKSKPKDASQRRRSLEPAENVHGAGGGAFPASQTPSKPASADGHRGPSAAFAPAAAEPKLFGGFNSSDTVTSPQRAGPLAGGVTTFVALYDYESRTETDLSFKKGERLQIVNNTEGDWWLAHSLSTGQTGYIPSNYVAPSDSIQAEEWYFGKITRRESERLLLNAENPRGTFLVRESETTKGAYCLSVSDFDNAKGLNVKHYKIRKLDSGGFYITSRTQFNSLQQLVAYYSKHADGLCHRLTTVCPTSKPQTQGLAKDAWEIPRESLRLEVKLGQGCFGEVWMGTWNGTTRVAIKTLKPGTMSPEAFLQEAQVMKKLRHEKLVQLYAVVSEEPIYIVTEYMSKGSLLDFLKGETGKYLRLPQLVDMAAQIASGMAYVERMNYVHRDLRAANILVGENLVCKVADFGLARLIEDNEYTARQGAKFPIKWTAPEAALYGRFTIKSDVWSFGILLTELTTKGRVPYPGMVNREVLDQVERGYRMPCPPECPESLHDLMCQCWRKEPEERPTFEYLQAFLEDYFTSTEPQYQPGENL
Assay [2] addresses Mast/stem cell growth factor receptor Kit (Homo sapiens, UniProt P10721). The assay can be described thus: Inhibition of wild-type human partial length KIT (I571 to D952 residues) expressed in bacterial expression system using poly [Glu, Try] 4:1 as substrate in presence of [gamma-33P]ATP. Put shortly: (§1)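 Radiometric assay on recombinant kinase: ³³P incorporation into the kinase substrate was measured and activity was expressed relative to a DMSO control.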

The target in assay [3] is Serine/threonine-protein kinase mTOR (Homo sapiens, UniProt P42345). Kind of assay: Inhibition of wild-type human partial length MTOR (L1382 to W2549 residues) expressed in mammalian expression system using poly [Glu, Try] 4:1 as substrate in presence of [gamma-33P]ATP. In a few lines: as §1
Assay [4] deals with Hepatocyte growth factor receptor (Homo sapiens, UniProt P08581). Kind of assay: Inhibition of wild-type human partial length MET (D1010 to S1367 residues) expressed in bacterial expression system using poly [Glu, Try] 4:1 as substrate in presence of [gamma-33P]ATP. In a few lines:
as §1

The target in assay [5] is T1, Tyrosine-protein kinase receptor TYRO3 (Homo sapiens, UniProt Q06418).
T1 sequence (Q06418 whole entry): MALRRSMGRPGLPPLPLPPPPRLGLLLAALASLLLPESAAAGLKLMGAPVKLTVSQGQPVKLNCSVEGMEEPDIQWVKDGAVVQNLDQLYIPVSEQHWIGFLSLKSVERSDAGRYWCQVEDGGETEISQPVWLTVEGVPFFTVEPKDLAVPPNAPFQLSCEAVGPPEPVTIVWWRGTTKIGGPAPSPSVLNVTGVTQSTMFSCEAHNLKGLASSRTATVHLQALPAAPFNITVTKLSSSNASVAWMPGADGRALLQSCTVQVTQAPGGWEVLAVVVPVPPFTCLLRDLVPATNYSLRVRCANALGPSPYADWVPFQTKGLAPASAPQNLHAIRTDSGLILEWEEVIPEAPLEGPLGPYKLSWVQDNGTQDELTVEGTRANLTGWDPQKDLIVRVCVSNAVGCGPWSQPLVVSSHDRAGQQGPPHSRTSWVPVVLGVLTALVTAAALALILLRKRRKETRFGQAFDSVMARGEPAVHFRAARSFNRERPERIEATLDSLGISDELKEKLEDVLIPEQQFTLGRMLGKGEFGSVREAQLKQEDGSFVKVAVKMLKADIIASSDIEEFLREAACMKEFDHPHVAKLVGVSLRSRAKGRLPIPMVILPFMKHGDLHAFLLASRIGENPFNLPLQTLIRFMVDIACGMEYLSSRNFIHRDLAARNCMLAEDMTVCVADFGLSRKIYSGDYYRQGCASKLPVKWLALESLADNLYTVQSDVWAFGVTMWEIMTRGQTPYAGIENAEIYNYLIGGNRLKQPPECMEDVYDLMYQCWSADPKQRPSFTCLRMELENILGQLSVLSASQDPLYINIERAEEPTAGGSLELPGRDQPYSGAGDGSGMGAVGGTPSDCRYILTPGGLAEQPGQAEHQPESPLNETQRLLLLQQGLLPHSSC
The assay can be described thus: Inhibition of wild-type human partial length TYRO3 (S497 to T814 residues) expressed in bacterial expression system using poly [Glu, Try] 4:1 as substrate in presence of [gamma-33P]ATP. In a few lines:
as §1

Another assay has as its target T2, Aurora kinase A (Homo sapiens, UniProt O14965).
T2 sequence (O14965 whole entry): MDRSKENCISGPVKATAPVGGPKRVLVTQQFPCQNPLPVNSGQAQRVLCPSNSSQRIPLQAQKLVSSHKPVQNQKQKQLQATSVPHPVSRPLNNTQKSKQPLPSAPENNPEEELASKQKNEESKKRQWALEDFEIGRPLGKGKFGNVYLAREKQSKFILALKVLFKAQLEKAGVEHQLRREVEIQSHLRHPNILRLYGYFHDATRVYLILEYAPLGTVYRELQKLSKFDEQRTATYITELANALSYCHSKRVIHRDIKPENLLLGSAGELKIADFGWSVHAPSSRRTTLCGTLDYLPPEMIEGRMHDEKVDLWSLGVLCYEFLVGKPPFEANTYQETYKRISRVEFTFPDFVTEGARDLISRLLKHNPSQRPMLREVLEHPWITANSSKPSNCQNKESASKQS
Kind of assay: Inhibition of human partial length Aurora A (E122 to K401 residues) expressed in mammalian expression system using poly [Glu, Try] 4:1 as substrate in presence of [gamma-33P]ATP. In a few lines:
as §1

Assay [6] has as its target Vascular endothelial growth factor receptor 2 (Homo sapiens, UniProt P35968). The assay can be described thus: Inhibition of wild-type human partial length VEGFR2 (R787 to P1253 residues) expressed in mammalian expression system using poly [Glu, Try] 4:1 as substrate in presence of [gamma-33P]ATP.
The target of assay [7] is RAC-alpha serine/threonine-protein kinase (Homo sapiens, UniProt P31749). The assay can be described thus: Inhibition of AKT (unknown origin) using poly [Glu, Try] 4:1 as substrate in presence of [gamma-33P]ATP. Put shortly: as §1
Chain of RAC-alpha serine/threonine-protein kinase (P31749 whole entry): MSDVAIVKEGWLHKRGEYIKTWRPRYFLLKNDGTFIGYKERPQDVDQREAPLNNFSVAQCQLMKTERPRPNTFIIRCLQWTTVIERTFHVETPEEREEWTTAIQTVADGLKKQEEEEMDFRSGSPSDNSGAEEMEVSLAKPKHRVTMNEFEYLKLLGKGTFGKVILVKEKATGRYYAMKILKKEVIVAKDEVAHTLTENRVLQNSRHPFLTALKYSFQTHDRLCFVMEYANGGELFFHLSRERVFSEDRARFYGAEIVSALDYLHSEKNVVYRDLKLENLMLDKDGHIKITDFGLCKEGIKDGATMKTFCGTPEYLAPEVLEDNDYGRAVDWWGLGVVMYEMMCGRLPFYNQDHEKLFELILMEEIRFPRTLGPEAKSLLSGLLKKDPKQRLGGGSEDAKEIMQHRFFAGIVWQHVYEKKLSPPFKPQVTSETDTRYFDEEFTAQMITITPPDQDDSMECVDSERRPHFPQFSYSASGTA

The source made the active and inactive calls. The rule behind the calls is not given here.

Usually IC50 stands for the concentration at which inhibition is half-maximal.

Chain of Hepatocyte growth factor receptor (P08581 whole entry, the tested form may be a part): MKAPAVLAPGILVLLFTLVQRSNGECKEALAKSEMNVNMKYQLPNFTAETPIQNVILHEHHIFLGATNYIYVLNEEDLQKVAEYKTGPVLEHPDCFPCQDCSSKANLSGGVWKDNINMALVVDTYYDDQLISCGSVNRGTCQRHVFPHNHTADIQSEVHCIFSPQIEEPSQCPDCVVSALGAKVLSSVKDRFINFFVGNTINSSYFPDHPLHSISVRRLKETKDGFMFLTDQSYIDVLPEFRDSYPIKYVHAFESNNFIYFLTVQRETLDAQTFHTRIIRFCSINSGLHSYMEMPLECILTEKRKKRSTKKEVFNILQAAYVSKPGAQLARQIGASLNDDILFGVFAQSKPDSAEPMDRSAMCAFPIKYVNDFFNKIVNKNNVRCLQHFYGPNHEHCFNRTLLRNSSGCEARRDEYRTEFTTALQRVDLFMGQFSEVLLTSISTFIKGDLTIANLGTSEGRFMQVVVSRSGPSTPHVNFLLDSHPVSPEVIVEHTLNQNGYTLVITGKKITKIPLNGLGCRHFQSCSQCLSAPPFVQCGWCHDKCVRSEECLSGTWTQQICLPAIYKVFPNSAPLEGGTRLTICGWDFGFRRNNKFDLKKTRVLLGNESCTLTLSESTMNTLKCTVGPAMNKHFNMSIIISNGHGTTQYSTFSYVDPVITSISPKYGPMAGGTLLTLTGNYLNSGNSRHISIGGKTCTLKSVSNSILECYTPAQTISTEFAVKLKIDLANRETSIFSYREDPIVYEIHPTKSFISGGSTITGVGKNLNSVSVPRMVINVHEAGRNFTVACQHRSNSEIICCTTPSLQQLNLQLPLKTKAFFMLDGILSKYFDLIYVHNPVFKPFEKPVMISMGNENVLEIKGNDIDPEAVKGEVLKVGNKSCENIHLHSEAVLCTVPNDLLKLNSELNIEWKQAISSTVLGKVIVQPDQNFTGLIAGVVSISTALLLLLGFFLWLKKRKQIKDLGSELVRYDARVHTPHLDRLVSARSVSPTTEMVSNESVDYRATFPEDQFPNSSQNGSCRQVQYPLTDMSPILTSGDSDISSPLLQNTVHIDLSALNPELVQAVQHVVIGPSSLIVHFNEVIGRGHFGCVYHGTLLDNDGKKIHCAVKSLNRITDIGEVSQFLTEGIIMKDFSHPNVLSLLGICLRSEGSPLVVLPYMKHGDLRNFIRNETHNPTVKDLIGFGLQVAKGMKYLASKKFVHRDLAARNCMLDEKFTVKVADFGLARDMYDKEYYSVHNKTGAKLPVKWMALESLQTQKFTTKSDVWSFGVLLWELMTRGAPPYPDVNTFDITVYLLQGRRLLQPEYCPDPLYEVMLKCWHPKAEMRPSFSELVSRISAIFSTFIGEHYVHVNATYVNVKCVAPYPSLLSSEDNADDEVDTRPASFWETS
Chain of Mast/stem cell growth factor receptor Kit (P10721 whole entry, the tested form may be a part): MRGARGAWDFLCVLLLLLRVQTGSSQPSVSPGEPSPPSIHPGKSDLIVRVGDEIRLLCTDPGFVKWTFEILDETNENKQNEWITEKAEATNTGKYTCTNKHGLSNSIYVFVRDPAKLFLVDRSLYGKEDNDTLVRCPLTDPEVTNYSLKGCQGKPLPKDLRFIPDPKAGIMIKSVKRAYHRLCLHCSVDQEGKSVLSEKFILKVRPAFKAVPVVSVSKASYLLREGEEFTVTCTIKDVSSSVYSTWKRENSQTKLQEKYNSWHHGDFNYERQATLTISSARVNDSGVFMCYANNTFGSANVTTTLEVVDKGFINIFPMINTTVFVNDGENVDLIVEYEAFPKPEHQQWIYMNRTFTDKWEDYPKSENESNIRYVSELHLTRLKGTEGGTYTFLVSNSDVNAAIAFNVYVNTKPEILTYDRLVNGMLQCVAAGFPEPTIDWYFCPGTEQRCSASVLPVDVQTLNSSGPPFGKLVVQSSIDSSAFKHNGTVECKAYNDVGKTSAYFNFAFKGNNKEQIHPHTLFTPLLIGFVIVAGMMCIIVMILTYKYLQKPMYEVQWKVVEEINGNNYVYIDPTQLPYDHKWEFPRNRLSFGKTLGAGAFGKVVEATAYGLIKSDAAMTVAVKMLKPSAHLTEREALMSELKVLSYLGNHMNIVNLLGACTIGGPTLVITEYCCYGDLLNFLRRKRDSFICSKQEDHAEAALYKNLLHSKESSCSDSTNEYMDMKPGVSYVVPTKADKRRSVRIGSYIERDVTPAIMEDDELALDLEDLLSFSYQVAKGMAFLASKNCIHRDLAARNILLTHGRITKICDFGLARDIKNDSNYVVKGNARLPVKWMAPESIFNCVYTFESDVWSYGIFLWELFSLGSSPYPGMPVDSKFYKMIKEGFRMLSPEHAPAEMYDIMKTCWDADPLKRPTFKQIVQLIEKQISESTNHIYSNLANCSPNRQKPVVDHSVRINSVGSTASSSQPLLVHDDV
Chain of Vascular endothelial growth factor receptor 2 (P35968 whole entry, the tested form may be a part): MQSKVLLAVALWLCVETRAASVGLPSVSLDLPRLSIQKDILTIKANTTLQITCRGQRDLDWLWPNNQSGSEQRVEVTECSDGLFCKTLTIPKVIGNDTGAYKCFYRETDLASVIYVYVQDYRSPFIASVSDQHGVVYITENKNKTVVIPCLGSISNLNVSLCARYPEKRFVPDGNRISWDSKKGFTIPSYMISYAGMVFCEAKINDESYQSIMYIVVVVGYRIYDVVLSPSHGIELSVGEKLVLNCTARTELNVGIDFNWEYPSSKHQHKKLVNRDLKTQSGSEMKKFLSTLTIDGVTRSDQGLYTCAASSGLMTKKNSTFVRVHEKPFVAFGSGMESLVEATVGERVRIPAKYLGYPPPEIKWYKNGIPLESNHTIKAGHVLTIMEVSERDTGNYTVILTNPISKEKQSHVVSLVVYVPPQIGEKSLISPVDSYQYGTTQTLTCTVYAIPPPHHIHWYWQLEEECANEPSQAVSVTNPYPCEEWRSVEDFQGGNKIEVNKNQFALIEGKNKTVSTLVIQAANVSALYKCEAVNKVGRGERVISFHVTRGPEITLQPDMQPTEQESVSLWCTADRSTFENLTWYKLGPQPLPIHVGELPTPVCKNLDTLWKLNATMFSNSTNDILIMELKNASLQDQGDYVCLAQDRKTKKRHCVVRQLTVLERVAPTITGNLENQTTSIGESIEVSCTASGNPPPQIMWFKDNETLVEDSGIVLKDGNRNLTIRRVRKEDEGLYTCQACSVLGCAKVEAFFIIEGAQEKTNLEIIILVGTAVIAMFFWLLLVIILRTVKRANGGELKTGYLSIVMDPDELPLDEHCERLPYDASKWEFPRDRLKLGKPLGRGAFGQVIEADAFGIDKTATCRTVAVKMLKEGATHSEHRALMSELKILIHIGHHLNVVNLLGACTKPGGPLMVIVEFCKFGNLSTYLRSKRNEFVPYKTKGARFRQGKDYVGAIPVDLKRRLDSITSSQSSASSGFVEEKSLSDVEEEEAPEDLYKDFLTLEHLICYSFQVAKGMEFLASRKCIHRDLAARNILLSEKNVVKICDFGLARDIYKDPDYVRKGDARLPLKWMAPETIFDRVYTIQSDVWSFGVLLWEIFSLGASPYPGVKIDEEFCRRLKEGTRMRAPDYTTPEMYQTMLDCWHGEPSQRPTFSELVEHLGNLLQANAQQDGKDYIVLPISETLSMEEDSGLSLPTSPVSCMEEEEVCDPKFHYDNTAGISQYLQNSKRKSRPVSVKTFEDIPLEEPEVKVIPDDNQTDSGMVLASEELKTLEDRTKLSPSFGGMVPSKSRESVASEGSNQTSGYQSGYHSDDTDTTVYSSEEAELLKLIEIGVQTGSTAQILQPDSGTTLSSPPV

As to `CNc1ncc2c(-c3ccc(N4CCNCC4)nc3)nn(Cc3cn(-c4ccc(Cl)cc4)nn3)c2n1`, the result in the assay filed under Mus musculus was inactive.

Consider `CNc1ncc2c(-c3ccc(N4CCNCC4)nc3)nn(Cc3cn(C4CCCCC4O)nn3)c2n1` (stereo unspecified), for which, in the assay listed under Mus musculus, the result was inactive.

With `CNc1ncc2c(-c3ccc(N4CCNCC4)nc3)nn(Cc3cn(-c4ccccc4)nn3)c2n1`, in the assay filed under Mus musculus, the outcome was inactive.

As for `CNc1ncc2c(-c3cnc4[nH]ccc4c3)nn(Cc3cn(Cc4ccccc4)nn3)c2n1`, the result in the assay filed under Mus musculus was inactive.

Regarding `CNc1ncc2c(-c3ccc(N4CCNCC4)nc3)nn(Cc3cn(Cc4ccccc4)nn3)c2n1`, in the assay listed under Mus musculus, the result was Active. Further, the concentration for half-maximal inhibition (IC50) in [1] is 1 µM; in assay [2] it was above 10 µM; in [3], above 10 µM; in [4], above 10 µM; in assay [5], above 10 µM; at Aurora kinase A, 1.8 µM. Also, the IC50 in assay [6] and in assay [7] was above 10 µM each time.

`CNc1ccc(-c2nn(Cc3cn(Cc4ccccc4)nn3)c3nc(NC)ncc23)cn1`: in the assay listed under Mus musculus, the outcome was inactive.

On to `CNc1ncc2c(-c3ccc(N4CCNCC4)nc3)nn(Cc3cn(-c4ccc(OC)cc4)nn3)c2n1`, for which, in the assay listed under Mus musculus, the outcome was inactive.

In the case of `CNc1ncc2c(-c3ccc(N4CCNCC4)nc3)nn(Cc3cn(C4CCCC4O)nn3)c2n1` (stereo unspecified), the result in the assay listed under Mus musculus was inactive.
